# In ChEMBL document CHEMBL5724801, “EUbOPEN Chemogenomics Library - Multiplex” (2024):
# “And” between values parts separate entries of the source, which are not always exact repeats. Equal entries are not always repeated.
# Test system: HEK-293T
# Experiment: Multiplex assay against HEK293T
# Format: toxicity, cell-based
# Conditions: human
# How it was run: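 Hoechst33342, BioTracker Green Microtubule Cytoskeleton Dye, MitoTracker Red and Annexin V Alexa Fluor 680 were added to live cells at seeding, and imaging on a CQ1 microscope at 37°C and 5% CO2 followed compound addition. Gating by CellPathfinder machine learning separated cells into Hoechst high-intensity objects or normal cells, then normal cells into healthy, pyknosed or fragmented nuclei, then pyknosed cells into mitotic or apoptotic. Per cents of healthy-nucleus cells are reported for the tubulin, mitochondrial-mass and membrane-permeability phenotypes.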
# [1] = 12 h, 1 µM, compound concentration 1 uM
# [2] = 12 h, 10 µM, compound concentration 10 uM
# [3] = 24 h, 1 µM, compound concentration 1 uM
# [4] = 24 h, 10 µM, compound concentration 10 uM
# [5] = 48 h, 1 µM, compound concentration 1 uM
# [6] = 48 h, 10 µM, compound concentration 10 uM
smiles,measurement,setting,value
COc1ccc2c(c1OCc1ccccc1)C[C@@H](C(=O)O)N(C(=O)C(c1ccccc1)c1ccccc1)C2 [OLODANRIGAN],Population Apoptotic (%),[1],39% and 43%
same,Population Fragmented Nuclei (%),[1],6% and 7%
same,Population Healthy Nuclei (%),[1],82% and 81%
same,Population Hoechst High Intensity Objects (%),[1],7%
same,Population Membrane Permeable-Phenotype (%),[1],0%
same,Population Mitochondria Different-Phenotype (%),[1],44% and 48%
same,Population Mitotic Cells (%),[1],60% and 56%
same,Population Normal (%),[1],92%
same,Population Pyknosed Nuclei (%),[1],11% and 10%
same,Population Tubulin-Different-Phenotype (%),[1],21% and 17%
same,Total Cell Count,[1],419 and 409
same,Population Apoptotic (%),[2],45% and 44%
same,Population Fragmented Nuclei (%),[2],6% and 4%
same,Population Healthy Nuclei (%),[2],81% and 83%
same,Population Hoechst High Intensity Objects (%),[2],6% and 3%
same,Population Membrane Permeable-Phenotype (%),[2],0%
same,Population Mitochondria Different-Phenotype (%),[2],42% and 58%
same,Population Mitotic Cells (%),[2],54% and 55%
same,Population Normal (%),[2],93% and 96%
same,Population Pyknosed Nuclei (%),[2],12%
same,Population Tubulin-Different-Phenotype (%),[2],35% and 27%
same,Total Cell Count,[2],389 and 368
same,Population Apoptotic (%),[3],46% and 19%
same,Population Fragmented Nuclei (%),[3],11% and 10%
same,Population Healthy Nuclei (%),[3],78% and 81%
same,Population Hoechst High Intensity Objects (%),[3],3% and 6%
same,Population Membrane Permeable-Phenotype (%),[3],0% and 1%
same,Population Mitochondria Different-Phenotype (%),[3],24% and 30%
same,Population Mitotic Cells (%),[3],53% and 80%
same,Population Normal (%),[3],96% and 93%
same,Population Pyknosed Nuclei (%),[3],10% and 8%
same,Population Tubulin-Different-Phenotype (%),[3],15% and 14%
same,Total Cell Count,[3],614 and 521
same,Population Apoptotic (%),[4],40% and 43%
same,Population Fragmented Nuclei (%),[4],7% and 10%
same,Population Healthy Nuclei (%),[4],78% and 79%
same,Population Hoechst High Intensity Objects (%),[4],6%
same,Population Membrane Permeable-Phenotype (%),[4],0%
same,Population Mitochondria Different-Phenotype (%),[4],34% and 57%
same,Population Mitotic Cells (%),[4],59% and 56%
same,Population Normal (%),[4],93%
same,Population Pyknosed Nuclei (%),[4],13% and 9%
same,Population Tubulin-Different-Phenotype (%),[4],32% and 28%
same,Total Cell Count,[4],456 and 414
same,Population Apoptotic (%),[5],26% and 22%
same,Population Fragmented Nuclei (%),[5],13% and 15%
same,Population Healthy Nuclei (%),[5],80% and 79%
same,Population Hoechst High Intensity Objects (%),[5],2%
same,Population Membrane Permeable-Phenotype (%),[5],0%
same,Population Mitochondria Different-Phenotype (%),[5],15% and 18%
same,Population Mitotic Cells (%),[5],73% and 77%
same,Population Normal (%),[5],97%
same,Population Pyknosed Nuclei (%),[5],5%
same,Population Tubulin-Different-Phenotype (%),[5],11% and 10%
same,Total Cell Count,[5],1083 and 818
same,Population Apoptotic (%),[6],32% and 39%
same,Population Fragmented Nuclei (%),[6],12%
same,Population Healthy Nuclei (%),[6],78% and 80%
same,Population Hoechst High Intensity Objects (%),[6],5% and 6%
same,Population Membrane Permeable-Phenotype (%),[6],0%
same,Population Mitochondria Different-Phenotype (%),[6],22% and 32%
same,Population Mitotic Cells (%),[6],67% and 60%
same,Population Normal (%),[6],94% and 93%
same,Population Pyknosed Nuclei (%),[6],8% and 7%
same,Population Tubulin-Different-Phenotype (%),[6],15% and 18%
same,Total Cell Count,[6],659 and 534
Cc1cc(NC(=O)NCCN2CCC(O)(Cc3ccccc3)CC2)c2ccccc2n1 [PALOSURAN],Population Apoptotic (%),[1],36% and 48%
same,Population Fragmented Nuclei (%),[1],7% and 9%
same,Population Healthy Nuclei (%),[1],77% and 81%
same,Population Hoechst High Intensity Objects (%),[1],6% and 9%
same,Population Membrane Permeable-Phenotype (%),[1],0%
same,Population Mitochondria Different-Phenotype (%),[1],42% and 57%
same,Population Mitotic Cells (%),[1],63% and 52%
same,Population Normal (%),[1],93% and 90%
same,Population Pyknosed Nuclei (%),[1],14% and 8%
same,Population Tubulin-Different-Phenotype (%),[1],25% and 26%
same,Total Cell Count,[1],373 and 326
same,Population Apoptotic (%),[2],38% and 61%
same,Population Fragmented Nuclei (%),[2],5%
same,Population Healthy Nuclei (%),[2],81% and 75%
same,Population Hoechst High Intensity Objects (%),[2],8%
same,Population Membrane Permeable-Phenotype (%),[2],0%
same,Population Mitochondria Different-Phenotype (%),[2],53% and 76%
same,Population Mitotic Cells (%),[2],61% and 38%
same,Population Normal (%),[2],91%
same,Population Pyknosed Nuclei (%),[2],12% and 18%
same,Population Tubulin-Different-Phenotype (%),[2],41% and 42%
same,Total Cell Count,[2],461 and 346
same,Population Apoptotic (%),[3],17% and 46%
same,Population Fragmented Nuclei (%),[3],9% and 10%
same,Population Healthy Nuclei (%),[3],78% and 76%
same,Population Hoechst High Intensity Objects (%),[3],6% and 4%
same,Population Membrane Permeable-Phenotype (%),[3],0%
same,Population Mitochondria Different-Phenotype (%),[3],24% and 45%
same,Population Mitotic Cells (%),[3],82% and 53%
same,Population Normal (%),[3],93% and 95%
same,Population Pyknosed Nuclei (%),[3],11% and 13%
same,Population Tubulin-Different-Phenotype (%),[3],19% and 14%
same,Total Cell Count,[3],511 and 343
same,Population Apoptotic (%),[4],35% and 51%
same,Population Fragmented Nuclei (%),[4],8% and 7%
same,Population Healthy Nuclei (%),[4],79% and 83%
same,Population Hoechst High Intensity Objects (%),[4],4% and 6%
same,Population Membrane Permeable-Phenotype (%),[4],0%
same,Population Mitochondria Different-Phenotype (%),[4],43% and 64%
same,Population Mitotic Cells (%),[4],64% and 48%
same,Population Normal (%),[4],95% and 93%
same,Population Pyknosed Nuclei (%),[4],11% and 9%
same,Population Tubulin-Different-Phenotype (%),[4],32% and 26%
same,Total Cell Count,[4],598 and 396
same,Population Apoptotic (%),[5],19% and 32%
same,Population Fragmented Nuclei (%),[5],15% and 13%
same,Population Healthy Nuclei (%),[5],79% and 81%
same,Population Hoechst High Intensity Objects (%),[5],3%
same,Population Membrane Permeable-Phenotype (%),[5],1% and 0%
same,Population Mitochondria Different-Phenotype (%),[5],16% and 24%
same,Population Mitotic Cells (%),[5],80% and 67%
same,Population Normal (%),[5],96%
same,Population Pyknosed Nuclei (%),[5],5%
same,Population Tubulin-Different-Phenotype (%),[5],12% and 15%
same,Total Cell Count,[5],938 and 552
same,Population Apoptotic (%),[6],29% and 41%
same,Population Fragmented Nuclei (%),[6],15% and 9%
same,Population Healthy Nuclei (%),[6],75% and 84%
same,Population Hoechst High Intensity Objects (%),[6],5% and 4%
same,Population Membrane Permeable-Phenotype (%),[6],0%
same,Population Mitochondria Different-Phenotype (%),[6],34% and 42%
same,Population Mitotic Cells (%),[6],70% and 58%
same,Population Normal (%),[6],94% and 95%
same,Population Pyknosed Nuclei (%),[6],8% and 6%
same,Population Tubulin-Different-Phenotype (%),[6],17% and 19%
same,Total Cell Count,[6],874 and 570
